TRPC6 act – activators of mouse TRPC6 channel | Q61143 | AID 2550 | HEK293-TRPC6 membrane potential dye fluorescence; active compounds read high | B-score at 10 µM | 310,000 tested, 0.13% active;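 active = B-score of the integrated fluorescence ratio above library mean plus 3 SD, and starting fluorescence ratio within library mean plus 5 SD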;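 also: higher score means more depolarization so channel activation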
Target sequence (Q61143 whole entry, looked up): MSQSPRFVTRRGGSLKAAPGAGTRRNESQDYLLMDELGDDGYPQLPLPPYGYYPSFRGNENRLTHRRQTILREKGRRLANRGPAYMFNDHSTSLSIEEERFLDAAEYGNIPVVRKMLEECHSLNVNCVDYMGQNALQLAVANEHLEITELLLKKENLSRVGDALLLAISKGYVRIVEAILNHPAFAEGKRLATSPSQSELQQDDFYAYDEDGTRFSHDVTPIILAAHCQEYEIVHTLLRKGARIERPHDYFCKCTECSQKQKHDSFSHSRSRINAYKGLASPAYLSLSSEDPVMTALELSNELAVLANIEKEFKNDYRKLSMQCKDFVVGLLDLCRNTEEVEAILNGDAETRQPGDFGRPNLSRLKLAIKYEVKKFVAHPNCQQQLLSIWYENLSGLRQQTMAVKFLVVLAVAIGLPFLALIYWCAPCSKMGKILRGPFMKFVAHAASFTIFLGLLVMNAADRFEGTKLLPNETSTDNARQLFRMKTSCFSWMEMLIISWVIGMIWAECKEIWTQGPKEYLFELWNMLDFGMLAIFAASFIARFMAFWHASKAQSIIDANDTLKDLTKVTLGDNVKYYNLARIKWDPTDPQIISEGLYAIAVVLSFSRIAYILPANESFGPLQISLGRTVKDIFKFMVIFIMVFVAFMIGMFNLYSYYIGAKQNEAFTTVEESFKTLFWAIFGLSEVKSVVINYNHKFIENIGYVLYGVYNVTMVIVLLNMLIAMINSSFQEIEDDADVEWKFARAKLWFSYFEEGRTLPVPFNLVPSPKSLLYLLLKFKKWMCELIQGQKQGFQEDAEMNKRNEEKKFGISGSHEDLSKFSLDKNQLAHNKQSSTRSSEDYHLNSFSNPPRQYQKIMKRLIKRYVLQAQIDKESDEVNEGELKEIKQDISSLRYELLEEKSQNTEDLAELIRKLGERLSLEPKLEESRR
TRPC4 block – blocks the mouse TRPC4 cation channel; Q9QUQ5; HEK293 TRPC4beta/mu-opioid, DAMGO-evoked Fluo4 calcium flux; active compounds read low; 300,000 tested, 0.39% active; B-score at 10 µM;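 active = B-score over 3 SD under the library average, no early fluorescence shift, positive overall ratio signal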
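Assay system: HEK293 cells with stable TRPC4beta plus mu-opioid receptor expression; Probe or stimulus: DAMGO in two steps, submaximal then maximal; Dosing: single-point compound dosing; Measured by: Fluo4 calcium-dye fluorescence, kinetic read; Read-out basis: B score from integrated Fluo4 fluorescence ratio.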
TRPC4 PAM – allosterically enhances the mouse TRPC4 cation channel; Q9QUQ5; HEK293 TRPC4beta/mu-opioid, DAMGO EC20, Fluo-4 Ca2+ flux; active compounds read high; B-score at 10 µM; 310,000 tested, 0.42% active; AID 2227;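 active = B-score of calcium response area above 5 SD of library B-scores, with initial fluorescence ratio within 5 SD of library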;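 also: B-score of integrated fluorescence ratio over time as area under calcium response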
TRPC4 agonist – activators of mouse TRPC4 channel; Q9QUQ5; B-score at 10 µM; 310,000 tested, 0.49% active; HEK293 TRPC4beta/mu-opioid, Fluo4 calcium fluorescence; active compounds read high;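 active = B-score above 5 SD of library B-scores, and initial fluorescence ratio not above library mean plus 5 SD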;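 also: positive B-score marks a calcium rise read as TRPC4 activation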
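Assay system: HEK293 cells stably co-expressing mouse TRPC4beta and mu-opioid receptor / Timing: Fluo4 dye loading 45 min at room temperature, 110 s recording / Signal: Fluo4 calcium-sensitive dye fluorescence, kinetic, 1 Hz baseline / Read-out: integrated baseline-normalised fluorescence ratio, converted to per-well B score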
TRPC6 inhibitor – blocks the mouse TRPC6 cation channel. Q61143. HEK293-TRPC6, membrane potential dye, ACh-evoked depolarization; active compounds read low. B-score at 10 µM. 310,000 tested, 1.1% active;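 active = B-score under library mean minus 3 SD, initial fluorescence not abnormally high, positive integrated signal ratio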;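 also: B-score derived from integrated fluorescence ratio over the kinetic read; more negative B-score means stronger inhibition of depolarization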
TRPC4 sel inh 2 – second selectivity test of TRPC6 inhibitors: effect on mouse TRPC4; shares compounds with TRPC6 inhibitor; HEK293 TRPC4/MOR, membrane potential dye fluorescence; channel activated by saturating DAMGO dose; inhibition, % at 10 µM; 920 tested, 42% active;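 active = compounds whose fluorescence signal differed from control wells by over 3 SD, either direction, in both duplicate plates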
TRPC4 spec – mouse TRPC4 off-target activity of TRPC6 inhibitors | HEK293 TRPC4/mu-opioid, membrane potential fluorescence | activity change, negative = inhibition, % at 10 µM | shares compounds with TRPC6 inhibitor | 920 tested, 61% active;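 active = rise or fall in signal beyond 3 SD of buffer-only wells in both replicate plates, either sign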;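 also: integrated kinetic ratio of fluorescence range over baseline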
HEK293 MPD ctr 2-1 – parental HEK293 nonspecific activity of TRPC6 inhibitors, second screen; shares compounds with TRPC6 inhibitor; parental HEK293 membrane potential dye fluorescence; maximal acetylcholine challenge after compound addition; signal change vs control, % at 10 µM; 920 tested, 31% active; AID 2779;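 active = membrane potential signal moving either way by over 3 SD of the maximum-effect control, in both duplicate plates, meaning non-specific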
HEK293 MPD ctr-1 – parental HEK293 nonspecific activity of TRPC6 inhibitors. shares compounds with TRPC6 inhibitor. parental HEK293 membrane potential dye fluorescence. membrane potential signal change, % at 10 µM. 920 tested, 60% active;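 active = membrane potential signal shifting up or down by more than 3 SD of buffer-only wells, on both duplicate plates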
HEK293 MPD ctr-2 – counter-screen for TRPC6 modulators: effect in parental HEK293 cells; shares compounds with TRPC6 inhibitor; membrane potential dye fluorescence; membrane potential signal change, % at 10 µM; 2,400 tested, 51% active; AID 488924;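 active = membrane potential signal moves up or down beyond 5 SD from buffer-only wells, on both duplicate plates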
HEK293 MPD ctr 2-2 – second check of TRPC6 modulator effects in parental HEK293 cells; membrane potential dye fluorescence; after compound, maximal acetylcholine stimulation; shares compounds with TRPC6 inhibitor; inhibition, % at 10 µM; 2,400 tested, 14% active;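 active = membrane potential signal drops by more than 5 SD from the mean control signal, in both duplicate plates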;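 also: plate controls were acetylcholine ECmax control wells for no effect and buffer only wells for full effect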
TRPC4/MOR mod – selectivity of TRPC6 modulators against mouse TRPC4; shares compounds with TRPC6 inhibitor; 2,400 tested, 69% active; HEK293 TRPC4/mu-opioid, membrane potential fluorescence; percent change from control (negative = decrease, positive = increase), % at 10 µM; AID 488927;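 active = membrane potential signal moved up or down beyond 5 SD of buffer control wells, in both duplicate plates, actives on both sides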;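 also: plate controls were assay buffer wells for no effect and DAMGO maximal-effect wells for full effect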
TRPC4/MOR inh 2 – second check of whether TRPC6 modulators also affect mouse TRPC4; shares compounds with TRPC6 inhibitor; inhibition, % at 10 µM; AID 488928; 2,400 tested, 55% active; HEK293 TRPC4/mu-opioid, membrane potential dye fluorescence; stimulated with maximal-effect DAMGO;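 active = drop in membrane potential signal beyond 5 SD of the control wells in both duplicate plates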;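 also: TRPC4 counter screen for TRPC6 hits run under conditions tuned for TRPC6 not TRPC4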
TRPC6 block conf – confirmation of mouse TRPC6 inhibitors. shares compounds with TRPC6 inhibitor. HEK293-TRPC6, membrane potential dye, ACh-evoked depolarization. inhibition, % at 10 µM. 3,300 tested, 43% active;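 active = fluorescence ratio falls more than 5 SD below the full-stimulation control mean, in both duplicate runs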;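 also: integrated fluorescence ratio of peak minus minimum over baseline after agonist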
TRPC6 act conf – mouse TRPC6 activator confirmation; 2,800 tested, 11% active; AID 488961; activation, % at 10 µM; shares compounds with TRPC6 inhibitor; HEK293-TRPC6 membrane potential dye fluorescence, FDSS;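 active = ratio signal rise beyond 5 SD above unstimulated control wells' mean, seen in both duplicate runs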;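 also: plate controls were buffer EC0 wells for no effect and acetylcholine ECmax response for full effect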
Starred values were filed as active, the others as inactive; i = inactive; . = no result shown. This is a sample that favours compounds with a hit; in the whole collection about 2.3% have one here.

SMILES	TRPC6 act	TRPC4 block	TRPC4 PAM	TRPC4 agonist	TRPC6 inhibitor	HEK293 MPD ctr-2	HEK293 MPD ctr 2-2	TRPC4/MOR mod	TRPC4/MOR inh 2	TRPC6 block conf	TRPC6 act conf	others
Cc1cc(C(=O)c2ccc(C(C)(C)C)cc2)c(NC(=O)CCl)s1	i	i	i	i	i	.	.	.	.	.	.
Cc1ccc(Nc2ncccc2C(N)=O)cc1[N+](=O)[O-]	i	i	i	i	i	.	.	.	.	.	.
CC1CC(C)(C)N(C(=O)CN2C(=O)c3ccccc3C2=O)c2ccccc21 (configuration not stated)	i	-7*	i	158*	-5.1*	183%*	i	42%*	i	i	.
CCCCn1c(N)c(N(CC(C)C)C(=O)c2ccc(N3C(=O)CCC3=O)cc2)c(=O)[nH]c1=O	i	i	i	i	i	.	.	.	.	.	.
N=c1n(CCN2CCCC2)c2ccccc2n1CC(O)c1ccc(Cl)c(Cl)c1 (configuration not stated)	i	i	i	i	-5.8*	i	i	i	47%*	52%*	i
CC(=O)N1c2ccc(S(=O)(=O)N3CCCCC3)cc2CC1C(=O)NCc1cccc(Cl)c1 (configuration not stated)	i	i	i	i	i	.	.	.	.	.	.
COc1cc(/C=N/N2CCN(Cc3ccc(C)cc3)CC2)cc(OC)c1O	i	i	i	i	i	.	.	.	.	.	.
Cc1cc(/C=C2\SC(=S)NC2=O)c(C)n1-c1cccc(O)c1	14*	i	i	i	i	568%*	i	85%*	45%*	i	174%*
CCn1c(=O)c2sccc2n2c(CCCC(=O)NC3CCN(Cc4ccccc4)CC3)nnc12	i	i	14*	i	i	.	.	.	.	.	.
CC(C)CN(C(=O)COC(=O)c1c2c(nc3ccccc13)CCC2)c1c(N)n(Cc2ccccc2)c(=O)[nH]c1=O	i	i	i	i	i	.	.	.	.	.	.
CCCCNC(=O)COC(=O)c1ccccc1F	i	i	i	i	i	.	.	.	.	.	.
CCOC(=O)c1cnc2ccc(OC)cc2c1Nc1ccc2c(c1)OCCO2	i	i	i	i	-7.5*	.	.	.	.	i	i	TRPC4 sel inh 2=i;TRPC4 spec=-14%*;HEK293 MPD ctr 2-1=i;HEK293 MPD ctr-1=-292%*
CN(C)CCN(C(=O)c1cccs1)c1nc2cc3c(cc2s1)OCCO3	i	i	i	i	-8*	.	.	.	.	96%*	i	TRPC4 sel inh 2=44%*;TRPC4 spec=-18%*;HEK293 MPD ctr 2-1=i;HEK293 MPD ctr-1=-230%*
CCCCOc1ccc(CONS(=O)(=O)c2ccc(NC(C)=O)cc2)cc1Cl	i	i	i	i	i	.	.	.	.	.	.
CCOc1ccc(C(=O)NCC(C)C)cc1	i	i	i	i	i	.	.	.	.	.	.
CCC1(c2ccccc2)NC(=O)N(CC(=O)NC2(C#N)CCCCC2)C1=O (configuration not stated)	i	i	i	i	i	.	.	.	.	.	.
COc1ccccc1C(=O)NCC(c1ccco1)N1CCc2ccccc21 (configuration not stated)	i	i	i	i	i	.	.	.	.	.	.
COC(=O)c1ccc2c(c1)C(C)(C)C(/C=C/c1ccc(OC)c(OC)c1OC)=[N+]2C	i	i	i	i	-9.6*	-179%*	88%*	-190%*	56%*	72%*	i
COc1ccc2oc(C(=O)OC(C)C(=O)NC3(C#N)CCCCC3)c(C)c2c1 (configuration not stated)	i	i	i	i	i	.	.	.	.	.	.
COc1ccc(S(=O)(=O)Nc2ccccc2-c2nnn(CC(=O)Nc3ccccc3OC)n2)cc1	i	i	i	i	-5.3*	i	i	i	i	i	i
Cc1cc(C)cc(OCCn2ccnc2)c1	i	i	i	i	i	.	.	.	.	.	.
C[C@@]12C(=O)N(CCO)CC(=O)N1[C@H](/C=C/c1ccccc1)[C@@H]1C(=O)N(c3ccccc3)C(=O)[C@@H]12	i	i	i	i	i	.	.	.	.	.	.
CN(C)C=NCCn1c(N2CCOCC2)nc2c1c(=O)n(C)c(=O)n2C	i	i	i	i	-7.1*	-274%*	i	-44%*	35%*	i	i
CC(=O)C1C(=O)c2c(cccc2[N+](=O)[O-])C1=Nc1ccc(S(N)(=O)=O)cc1 (configuration not stated)	i	i	i	i	-9.7*	-250%*	i	-51%*	52%*	i	i
Cc1nn2c(NCCCN(C)C)c3c(nc2c1-c1ccccc1)CCC3	i	i	i	i	-7.9*	-167%*	i	-30%*	55%*	i	i
Cc1ccc(C)n1-c1nnc(N2CCC(C(=O)NCCCN3CCN(C)CC3)CC2)s1	i	i	i	i	i	.	.	.	.	.	.
CSc1ccc(S(=O)(=O)N2CCC(C(=O)Nc3ccc(C(N)=O)cc3)CC2)cc1	i	i	i	i	i	.	.	.	.	.	.
Cc1cccc2c1Sc1ccc(Cl)cc1CC2N1CCNCC1 (configuration not stated)	i	i	i	i	-5.1*	i	i	i	61%*	43%*	i

Source: PubChem
